ChEMBL document CHEMBL1135968, “The effect of a phosphodiester linking group on albumin binding, blood half-life, and relaxivity of intravascular diethylenetriaminepentaacetato aquo gadolinium(III) MRI contrast agents” (J Med Chem, 2002)

What was measured:
[1] = Relaxivity, measured in phosphate buffer saline (PBS); assay type: ADME
Outline: (§1)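 T1 was read at 20 MHz (0.47 T) and 37 °C, in triplicate, with recycle delay 5× T1. Five sequential additions of 1–10 mM chelate were titrated into PBS (10 mM phosphate, 150 mM NaCl, pH 7.4) or into 4.5% HSA (fraction V) in PBS. r1 was taken from the titration.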

Rattus norvegicus [2] = organism: Rattus norvegicus; experiment: Percent of biliary excretion measured in 24 hr in rat; assay type: ADME, organism-based, Bile; details: in vivo
Outline: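 Rats were dosed i.v. at 0.1 mmol/kg with 153Gd-labeled chelate (male Sprague-Dawley, 150-250 g) and housed in metabolic cages to collect urine and feces. They were sacrificed at 24 h. Tissues and excreta were gamma counted, and % injected dose = sample CPM / injected CPM × 100.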

[3] = Area under plasma 1/T1 versus time curve, 0-30 min; assay type: ADME, cell-free; parameters: concentration or dose not given beside the values
Outline: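 Male Sprague-Dawley rats (150-250 g, n = 2-5, unanesthetized) were given 0.1 mmol/kg 153Gd chelate i.v. by tail vein catheter. Plasma water T1 was measured on a Minispec in triplicate, and plasma Δ1/T1 was followed over time. AUC 0-30 min was calculated per animal by the trapezoidal rule. Values are mean ± 1 SD.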

Albumin [4] = molecular target: T1, Albumin (Homo sapiens, UniProt P02768); experiment: Observed relaxivity bound to human serum albumin (4.5%); outline: as §1
Rattus norvegicus [5] = organism: Rattus norvegicus; experiment: Volume of distribution, steady state in rat; assay type: ADME, organism-based; details: in vivo
Outline: (§2)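 Unanesthetized male Sprague-Dawley rats (150-250 g, n = 2-5) received 153Gd-labeled chelate via tail vein catheter at 0.1 mmol/kg. Plasma was separated from heparinized blood and Gd was measured by ICP. Concentration-time data were fitted biexponentially. Elimination half-life = 0.693/β and Vd = dose/B. AUC 0-30 min was computed per animal by the trapezoidal rule. Values are mean ± 1 SD.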

[6] = Area under concentration versus time curve, 0-30 min; assay type: ADME; parameters: time < 0.5 hr; details: 0.5 h; outline: as §2
Albumin [7] = molecular target: T1, Albumin; experiment: Percentage of compound (0.1 mM) bound to human serum albumin (4.5%); details: 100 µM
Outline: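 Ultrafiltration, in duplicate. 153Gd-labeled chelate was added to 4.5% HSA to 0.1 mM total Gd. An aliquot was counted, and 400 μL was centrifuged through a 5000 NMWL filter at room temperature (22 ± 1 °C). The unbound fraction came from filtrate counts.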

Rattus norvegicus [8] = organism: Rattus norvegicus; experiment: Elimination of half-life in rat; assay type: ADME, organism-based; details: in vivo; outline: as §2

T1 sequence (P02768 whole entry): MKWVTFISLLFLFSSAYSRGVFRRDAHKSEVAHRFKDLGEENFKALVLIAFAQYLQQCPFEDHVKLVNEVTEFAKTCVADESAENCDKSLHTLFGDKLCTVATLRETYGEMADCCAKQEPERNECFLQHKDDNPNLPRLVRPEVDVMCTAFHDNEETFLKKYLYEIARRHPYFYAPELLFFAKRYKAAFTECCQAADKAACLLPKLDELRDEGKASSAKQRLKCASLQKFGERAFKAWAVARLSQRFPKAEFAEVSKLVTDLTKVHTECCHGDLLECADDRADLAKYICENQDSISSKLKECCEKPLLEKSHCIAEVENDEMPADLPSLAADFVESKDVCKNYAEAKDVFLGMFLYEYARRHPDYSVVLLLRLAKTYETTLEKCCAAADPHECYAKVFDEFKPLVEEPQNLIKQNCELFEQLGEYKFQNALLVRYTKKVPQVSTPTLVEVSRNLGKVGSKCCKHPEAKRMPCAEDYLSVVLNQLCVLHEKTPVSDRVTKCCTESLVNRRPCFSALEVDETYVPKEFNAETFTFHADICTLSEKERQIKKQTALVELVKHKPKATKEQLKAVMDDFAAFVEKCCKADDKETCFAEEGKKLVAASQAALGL

| Substance | Relaxivity [1] | Excretion (Rattus norvegicus [2]) | AUC 1/T1 [3] | Observed relaxivity (Albumin [4]) | Vdss (Rattus norvegicus [5]) | AUC conc [6] | Bound (Albumin [7]) | T1/2 beta (Rattus norvegicus [8]) |
| --- | --- | --- | --- | --- | --- | --- | --- | --- |
| Bis-[N-methyl-D-glucamine]-{(2-((2-naphthyl)methyl)-diethylenetriaminepentaacetato)(aquo)-gadolinium (III)} | 5.5 mM⁻¹ s⁻¹ | 64.3% | 40.1 s-1 min | 16.3 mM⁻¹ s⁻¹ | 0.44 L/kg | 43 µM·h | 30% | 6.8 min |
| DIETHYLENETRIAMINEPENTAACETATO AQUO GADOLINIUM (III) | 4.6 mM⁻¹ s⁻¹ | 6.3% | 46.4 s-1 min | 4.6 mM⁻¹ s⁻¹ | 0.28 L/kg | 104 µM·h | 0% | 15.4 min |
| Tris-[N-methyl-D-glucamine]-{(2-(R)-[(2-(1-naphthyl)-ethyl)phosphonooxymethyl]diethylenetriaminepentaacetato)(aquo)-gadolinium (III)} | 6 mM⁻¹ s⁻¹ | 17% | 94.2 s-1 min | 19.5 mM⁻¹ s⁻¹ | 0.32 L/kg | 92.8 µM·h | 40% | 14.3 min |

Continued, values first:

| Relaxivity [1] | Excretion (Rattus norvegicus [2]) | AUC 1/T1 [3] | Observed relaxivity (Albumin [4]) | Vdss (Rattus norvegicus [5]) | AUC conc [6] | Bound (Albumin [7]) | T1/2 beta (Rattus norvegicus [8]) | Substance |
| --- | --- | --- | --- | --- | --- | --- | --- | --- |
| 5.9 mM⁻¹ s⁻¹ | 66.9% | 69.7 s-1 min | 20.7 mM⁻¹ s⁻¹ | 0.62 L/kg | 51 µM·h | 44% | 6.2 min | Bis-[N-methyl-D-glucamine]-{(2-(octyldiethylenetriamine)diethylenetriaminepentaacetato)(aquo)-gadolinium (III)} |
| 6.1 mM⁻¹ s⁻¹ | 17.7% | 150 s-1 min | – | 0.31 L/kg | 99.3 µM·h | 54% | 14.3 min | Tris-[N-methyl-D-glucamine]-{(2-(R)-[octylphosphonooxymethyl]diethylenetriaminepentaacetato)(aquo)-gadolinium (III)} |
| 6.6 mM⁻¹ s⁻¹ | 15.8% | 285 s-1 min | 42 mM⁻¹ s⁻¹ | 0.24 L/kg | 156 µM·h | 88% | 23.1 min | Trisodium-{(2-(R)-[(4,4-diphenylcyclohexyl)phosphonooxymethyl]diethylenetriaminepentaacetato)(aquo)-gadolinium (III)} |
